Hsp70 activator – Hsp70 transcriptional activation, primary screen | HeLa Hsp70 promoter luciferase reporter, luminescence; scaled: vehicle 0, proteasome-inhibitor control 100% | activation, % at 10 µM | hit rate 0.04% among 200,000;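 active means activation above the mean across all tested compounds plus 3 SD, cutoff set per campaign, cut at about 5.5% in these data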;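 further: 100% = MG132 at 30 µM as the positive control and 0% = DMSO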
T cruzi inh – blocks replication of Trypanosoma cruzi; T. cruzi beta-gal in NIH3T3, luminescence, 90 h; inhibition, % (concentration not given with the values); hit rate 1.4% among 300,000;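 active means mean inhibition across valid replicates above about 55%, limit read from the data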;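 further: signal also drops with host cell toxicity which is not excluded here; 0% = plate median of DMSO wells and 100% = zero luminescence signal; higher percent means less beta-gal luminescence so fewer parasites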
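System – NIH/3T3 host cells with β-galactosidase reporter T. cruzi · Doses – single 50 nL compound addition per well in DMSO · Reagent – 5000 T. cruzi trypomastigotes/well · Medium – Low-serum DMEM with 2% FBS · Timing – ≥90 h infection period, 3 h prior cell attachment · Evaluation – parasite load inhibition, % · Technique – GalScreen luminescence, 60 min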
HSF1 activator – increases HSF-1 driven luciferase reporter signal; NIH3T3-HGL HSF-1 luciferase reporter, MG132, 8 h; 100% = twice DMSO control signal; activation, % at 9 µM; hit rate 1.7% among 300,000; AID 504408;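 active means mean replicate activation of at least 50% with a set share of replicates each reaching 50%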;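 further: 0% = median of the neutral control wells and 100% = twice that signal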
Lmaj promast – inhibitors of Leishmania major promastigote growth | inhibition, % at 10 µM | Leishmania major promastigotes, resazurin fluorescence viability | hit rate 9% among 200,000; in the data active means inhibition above about 50%;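 further: promastigotes grown with compound for 44 hours at 28 °C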
HSF1 inh – HSF1 inhibition | NIH3T3-HGL HSE-luciferase, MG132-induced, luminescence 8 h; active compounds read low | activity change, negative = inhibition, % at 7.5 µM (by protocol) | hit rate 0.77% among 300,000 | AID 2098;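 active means more than half of replicate wells show activity change below -50%, luminescence cut by over half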;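 further: luciferase reports HSF-1 transcriptional activity via heat shock element; 0% = median of DMSO wells and -100% = zero luminescence signal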
Numbers without * were called inactive; · = not tested or not shown. Many of the other results were omitted from the sample, so hits are more common in it than they were.

SMILES	Hsp70 activator	T cruzi inh	HSF1 activator	Lmaj promast	HSF1 inh
COc1ccc(C(=O)NCC(=O)N2CCCC(C(F)(F)F)C2)cc1OC (stereo not given)	·	-3	-1	·	-6
CN(C)CCCN(C(=O)c1ccco1)c1nc(-c2ccc(Cl)cc2)cs1	·	57*	20	·	7
Cc1cc(C)c(S(=O)(=O)Nc2ccc(C(=O)O)cc2)cc1S(=O)(=O)Nc1ccc(C(=O)O)cc1	·	-11	0	·	-7
CC(C(=O)NCc1ccccn1)c1ccc([N+](=O)[O-])cc1 (stereo not given)	0	-6	-19	-1	-2
COC(=O)c1ccc(CSc2nc3ccccc3c(=O)n2Cc2ccco2)o1	0	21	2	97*	2
COCCn1c(SCC(=O)N2CCC(C)CC2)nc2ccccc2c1=O	0	-1	-3	-3	2
COc1ccc(NS(=O)(=O)c2cccc(NC(=O)c3cnccn3)c2)cc1Br	0	68*	14	100*	2
CC(OC(=O)c1cnc2ccccc2n1)c1ccccc1Cl (stereo not given)	·	-7	35	·	16
O=C(Nc1nccs1)c1ccc(COc2ccccc2)o1	·	-17	56*	·	30
O=C(COC(=O)/C=C/c1ccc(C(F)(F)F)cc1)NCC1CCCO1 (stereo not given)	·	-2	5	·	1
COc1ccc(NC(=O)C2CCN(S(=O)(=O)c3c(C)noc3C)CC2)cc1OC	·	3	2	·	-4
COc1ccc(C(=O)OCC(=O)Nc2c(C)cccc2C)c(OC)c1OC	·	-7	6	·	-7
CC1CC(C)(C)NC(=S)N1CCCC(=O)Nc1ccc(Br)cc1 (stereo not given)	0	-7	2	6	-4
CC(C(=O)Nc1ccc2c(c1)OCO2)N(c1ccc(Cl)cc1)S(C)(=O)=O (stereo not given)	0	-5	11	97*	8
CCCN=Cc1ccc(O)cc1	1	-13	3	2	-10
Cc1cc(C)nc(Nc2n[nH]c(-c3cccc4ccccc34)n2)n1	0	6	18	15	13
CC1CCN(Cc2nnnn2CCCC(=O)N(C)C(C)c2ccccn2)CC1 (stereo not given)	·	2	0	·	-3
O=C(/C=C/c1cn(-c2ccccc2)nc1-c1cccnc1)c1ccco1	1	4	119*	100*	97
COc1ccccc1N1CC(O)=C(c2nc3ccccc3c(=O)[nH]2)C1=N	0	-1	13	99*	9
Brc1ccc(-c2nnc(Cc3ccccc3)o2)cc1	·	10	56*	·	34
COc1ccccc1NC(=O)c1ccc(CN(c2cc(Cl)ccc2C)S(=O)(=O)c2ccccc2)cc1	0	0	0	2	-13
COc1ccc(Nc2ncnc3ccccc23)cc1	0	0	-3	12	-3
CCC(C)OC(=O)C1=C(C)OC23OC(N)=C(C#N)C12C(=O)c1ccccc13 (stereo not given)	0	-9	15	86*	15
COc1ccc(NC(=S)N2CCN(CCN3C(=O)c4cccc5cccc(c45)C3=O)CC2)cc1	0	50	-1	-6	4
Cn1c(-c2ccc(Cl)cc2)cnc1NCc1cc2c(cc1[N+](=O)[O-])OCO2	0	45	-11	98*	-8
SMILES	Hsp70 activator	T cruzi inh	HSF1 activator	Lmaj promast	HSF1 inh
Cc1onc(-c2c(F)cccc2Cl)c1C(=O)Nc1sc2c(c1C(N)=O)CCC2	0	7	-10	63*	2
O=S(=O)(c1ccc2c(c1)OCCO2)N1CCN(c2ncnc3sccc23)CC1	0	-65	7	60*	10
CC1C(=O)C(C)C(c2ccc([N+](=O)[O-])cc2)NC1c1ccc([N+](=O)[O-])cc1 (stereo not given)	0	67*	-7	4	-7
COc1cccc(CNc2ccc([N+](=O)[O-])cc2Cl)c1O	0	-3	97*	9	72
Cc1cc2c(cc(C(=O)NCCCN3CCOCC3)n2Cc2ccc(Cl)cc2)o1	0	-10	0	99*	4
Cc1nn(Cc2ccccc2Cl)c(C)c1NC(=O)CCCn1nc([N+](=O)[O-])c(Cl)c1C	0	71*	61*	12	23
Cc1sc2ncnc(NC3CCN(Cc4ccccc4)CC3)c2c1C	1	58*	1	38	-3
c1ccc(CNc2nc(-c3ccccc3)nc3ccccc23)cc1	·	26	26	·	12
COc1ccc(Nc2cc(C)nc3ccc(OC)cc23)cc1	·	31	9	·	2
O=C(NNC(=O)c1cccc(O)c1)Nc1ccc([N+](=O)[O-])cc1	0	-5	2	-2	0
c1ccc(-c2oc3ncnc(NCCCN4CCOCC4)c3c2-c2ccccc2)cc1	0	20	3	100*	-4
CCc1nnc(NS(=O)(=O)c2ccc(NC(=O)c3ccccc3O)cc2)s1	·	-10	-11	·	-7
CC(C)(C)c1ccc(C(=O)O)c(C(=O)c2ccc(C(=O)O)cc2)c1	·	-3	-14	·	-3
CN(C)CCCN(C(=O)c1ccc(C(=O)c2ccccc2)cc1)c1nc2ccc(F)cc2s1	·	57*	1	·	-3
O=C(O)c1cccc(Oc2ccc([N+](=O)[O-])cc2)c1	0	·	·	59*	·
CC1=C(C(=O)OC2CCCCC2)C(c2ccco2)C2=C(CC(C)(C)CC2=O)N1 (stereo not given)	-1	12	6	59*	-3
Cc1ccc(/C=C/C(=O)c2ccccc2)cc1	0	-4	1	18	-3
CCOc1ccc2[nH]c3nc(SCC(=O)NC4CC4)nnc3c2c1	·	-13	-20	·	-2
CSc1nc(C)cc(SCC(=O)N/N=C/c2ccccc2)n1	0	3	24	-4	-4
Cc1cc(C(=O)NCc2csc(-c3ccccc3)n2)no1	·	-15	12	·	20
CC1CCN(c2ccc(NC(=O)Cn3c(=O)oc4ccccc43)cc2)CC1	·	3	0	·	8
C=CCn1c(SCC(=O)NCc2ccccc2)nnc1C1CCCCC1	0	4	15	78*	4
C/C(=N\Nc1nc(C(C)(C)C)cs1)c1ccccc1	·	73*	45	·	35
O=C(NCCCN1CCOCC1)c1cc2c(s1)CSC2	0	8	14	80*	-2
CO/N=C/NC(=O)N1OC[C@@H]2COc3ccc4ccccc4c3[C@@H]21	0	8	1	1	-5
Cc1cc(C)c(NC(=O)C2CCCO2)c(C)c1NC(=O)C1CCCO1 (stereo not given)	·	-15	-26	·	-12
